Results on 2 molecules are retold here after paper PMC5569649 (Clinical Drug Investigation, 2017).

In general, Cmax refers to the peak of the concentration-time curve.

Structures can show the parent of a compound that is named as a salt. Non-standard residues stand in square brackets, D forms with d. Residues, ends and D or L forms follow the SMILES beside them. *: point of attachment. dPhe(4-NHCONH2) = NC(=O)Nc1ccc(C[C@@H](N)C(=O)O)cc1; Dihydroorotyl(S) = O=C1C[C@@H](C(=O)*)NC(=O)N1; dPhe(4-Cl) = N[C@H](Cc1ccc(Cl)cc1)C(=O)O; Phe(4-NH2) = Nc1ccc(C[C@H](N)C(=O)O)cc1; d2Nal = N[C@H](Cc1ccc2ccccc2c1)C(=O)O; Lys(iPr) = CC(C)NCCCC[C@H](N)C(=O)O; d3Pal = N[C@H](Cc1cccnc1)C(=O)O

For series [1], the system named is human ether-a-go-go-related gene (hERG) channel. Conditions: preclinical investigations; ref Ferring Pharmaceuticals, unpublished data; cited from earlier work.
For series [2] the following is noted: cited from earlier work.
The subject of a further series is healthy men. As to the kind of experiment: Safety assessments. Type of series: in vivo. In outline: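 Six-sequence crossover of iv test compound, iv placebo and oral moxifloxacin, with 7–10 day washouts. Adverse events, 12-lead ECG and vital signs were monitored throughout. Clinical chemistry, haematology and urinalysis were run by a central laboratory. Adverse event was defined as any untoward medical occurrence in a participant.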

A further series has as its system human GnRH receptor. Particulars: cited from earlier work.
In series [3] the test system is QT interval / cardiac repolarisation in healthy men. As to the kind of experiment: Thorough QT/QTc study, 12-lead ECG, QTcF. It is filed as in vivo. Conditions: for No. of subjects with ΔQTcF >30 ms / No. of subjects with ΔQTcF >60 ms / No. of subjects with ΔQTcF ≤30 ms / No. of subjects with QTcF >450 ms / No. of subjects with QTcF >480 ms / No. of subjects with QTcF >500 ms / No. of subjects with QTcF ≤450 ms: categorical analysis, degarelix n = 76, moxifloxacin n = 78; for No. of subjects with ΔQTcF >30 ms / No. of subjects with ΔQTcF >60 ms / No. of subjects with ΔQTcF ≤30 ms: change from baseline.

The nature of series [4]: Degarelix plasma concentration. Type of series: in vivo, healthy men. In outline:
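Single 60-min iv infusion of 2.8 mg in 5% glucose. Plasma sampled predose and at 30, 60, 90, 120, 150, 180 min, 6, 12 and 24 h after infusion start. Assay: validated solid-phase extraction with LC–MS/MS, quantification range 0.500–100 ng/mL (up to 500 ng/mL after dilution), precision and bias within 10%. Parameters from noncompartmental analysis; values below LLOQ or missing were excluded.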

Turning to `CC(=O)N[C@H](Cc1ccc2ccccc2c1)C(=O)N[C@H](Cc1ccc(Cl)cc1)C(=O)N[C@H](Cc1cccnc1)C(=O)N[C@@H](CO)C(=O)N[C@@H](Cc1ccc(NC(=O)[C@@H]2CC(=O)NC(=O)N2)cc1)C(=O)N[C@H](Cc1ccc(NC(N)=O)cc1)C(=O)N[C@@H](CC(C)C)C(=O)N[C@@H](CCCCNC(C)C)C(=O)N1CCC[C@H]1C(=O)N[C@H](C)C(N)=O` [degarelix] (Ac-[d2Nal][dPhe(4-Cl)][d3Pal]S[Phe(4-NH2)](Dihydroorotyl(S))[dPhe(4-NHCONH2)]L[Lys(iPr)]P[dA]-NH2), the “Effect on hERG channel” value in series [1] is “no effect”. In series [2] (single subcutaneous administration of 240 mg, prostate cancer), the Median peak concentration is 66 ng/mL. In addition, the Half-life result in series [2] (subcutaneous administration, slow-release phase from in situ depot) is listed as “several weeks”. The “Intensity of AEs” value in the series on healthy men (after degarelix treatment) is given as “mild intensity”. Besides, the “Number of AEs reported” value in the series on healthy men (after each treatment) was determined as 27. The “Mean changes in placebo-corrected HR, PR and QRS durations” value in the series on healthy men (degarelix 2.8 mg iv) is listed as “did not show any clinically relevant results”. Moreover, the “Affinity and selectivity towards the human GnRH receptor” value in the series on human GnRH receptor is “high affinity and selectivity”. Further, in series [3], the “No. of subjects with ΔQTcF >30 ms” value is on record as 3 (4%) n (%), the “No. of subjects with ΔQTcF >60 ms” value is listed as 0 n (%), the “No. of subjects with ΔQTcF ≤30 ms” value is recorded as 73 (96%) n (%) and the “No. of subjects with QTcF >450 ms” value is 0 n (%). For the same molecule, in series [3], the “No. of subjects with QTcF >480 ms” value is on record as 0 n (%), the “No. of subjects with QTcF >500 ms” value is reported as 0 n (%) and the “No. of subjects with QTcF ≤450 ms” value is 76 (100%) n (%). In addition, the “One-sided 95% upper confidence boundaries for ΔΔQTcF at any of the nine timepoints” value in series [3] (degarelix 2.8 mg iv over 60 min, 24-h period after start of infusion) is not above 10 ms. For the same molecule, in series [3] (degarelix 2.8 mg iv over 60 min, time-matched), the “Mean maximum baseline-corrected difference versus placebo in QTcF” value is less than 4 ms. The “Slope of concentration-response effect on QTcF compared with placebo” value in series [3] (repeated measures ANCOVA, 677 observations from 79 subjects) is recorded as “slightly negative slope”. Also, the “Degarelix concentration at 24 h relative to Cmax” value in series [4] (24 h after start of degarelix 2.8 mg iv administration) is listed as less than 10%. The molecule further showed a Cmax in series [4] (male, human, plasma, iv, 2.8 mg) of 222 ng/mL. In addition, the “Median maximal degarelix plasma concentration” value in series [4] (single dose 2.8 mg infused iv over 60 min at constant rate) was “approximately 220 ng/mL”.

Consider `COc1c(N2C[C@@H]3CCCN[C@@H]3C2)c(F)cc2c(=O)c(C(=O)O)cn(C3CC3)c12` [moxifloxacin, moxifloxacin hydrochloride], for which, in the series on healthy men (80 subjects randomised, after each treatment), the “Subjects reporting AEs” value was 22 (28%) n (%). Moreover, in the series with healthy men (after each treatment), the “Number of AEs reported” value is recorded as 29. In series [3], the “No. of subjects with ΔQTcF >30 ms” value is listed as 15 (19%) n (%), the “No. of subjects with ΔQTcF >60 ms” value was 0 n (%), the “No. of subjects with ΔQTcF ≤30 ms” value was 63 (81%) n (%) and the “No. of subjects with QTcF >450 ms” value was 2 (3%) n (%). Besides, in series [3], the “No. of subjects with QTcF >480 ms” value is given as 0 n (%), the “No. of subjects with QTcF >500 ms” value is recorded as 0 n (%) and the “No. of subjects with QTcF ≤450 ms” value is 76 (97%) n (%). For the same molecule, in series [3] (moxifloxacin 400 mg oral), the “QTc prolongation produced by positive control” value was not below 5 ms. Moreover, in series [3] (moxifloxacin 400 mg single oral dose, at 2.5, 3 and 6 h, assay sensitivity), the “Lower bound of 98.3% CI for ΔΔQTcF (moxifloxacin vs placebo)” value was “exceeded 5 ms”.
